Measured values: the RNAGym collection of RNA variant scans (doi:10.1126/science.aae0568)
Variants at the floor of the assay were thinned out.

B1: tRNA (parent)
chain: GUUCCGUUGGCGUAAUGGUAACGCGUCUCCCUCCUAAGGAGAAGACUGCGGGUUCGAGUCCCGUACGGAACG

Variants of: B1
Experiment: yeast fitness relative to wild type (ratio to wild type); higher = fitter; tRNA-Arg(CCU), competitive growth, 37 C, YPD
Summary of the method: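 Variants of the tRNA-Arg(CCU) gene were chemically synthesised with a 3% per-site mutation rate across 69 sites and placed at the native genomic locus in Saccharomyces cerevisiae. Six parallel replicates of the pooled strains were competed in YPD at 37°C for 24 hours, and gene amplicons from the start and end populations were read by 100-nucleotide paired-end sequencing. Darwinian fitness relative to wild type was derived from changes in genotype frequencies. Genotypes required ≥ 100 starting reads, and estimates < 0.5 were set to 0.5.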

| Variant | yeast fitness |
| --- | --- |
| GUUCAGUUGGCGUAAUGCUAACGCGUCUCCCUCCGAAGGAGAAGACUGCGGGUUCGCGUCCCGAACGGAACG [C5A G18C U35G A57C U64A] | ≤ 0.5 |
| GUUCAGUUGGCGUAAUGGUAACCCGUCUCCCUCCUAAGGAGAAGACUGCGGGUUCGAGUCCCGUGCGGAACG [C5A G23C A65G] | 0.532 |
| GUUCAGUUGGCGUAAUGGUAACCCGUCUCCCUCCUAAGGAGAAGACUGCGGGUUCGAGUCCUGUACGGUACG [C5A G23C C62U A69U] | ≤ 0.5 |
| GUUCAGUUGGCGUAAUGGUAACGCAUCUCCCUGCUAAGGAGAAGAAUGCGGGUUCGAGUCCCGUAAGGAACG [C5A G25A C33G C46A C66A] | ≤ 0.5 |
| GUUCAGUUGGCGUAAUGGUAACGCAUCCCCUUCCUAAGGCGGAGACUGCGGGUUCGAGUCCCGUACGGAACG [C5A G25A U28C C31U A40C A42G] | ≤ 0.5 |
| GUUCAGUUGGCGUAAUGGUAACGCCUCUCCCUCCUAAGGAGAAGACUGCGGGUUCGAGUCCCGUAGGGAACG [C5A G25C C66G] | ≤ 0.5 |
| GUUCAGUUGGCGUAAUGGUAACGCCUCUCCCUCCUAAGGAGAAGACUGCGGGUUCCAGUCCCGUACGGAACG [C5A G25C G56C] | ≤ 0.5 |
| GUUCAGUUGGCGUAAUGGUAACGCGUCUCCCUCCUAAGAAGAAAACUGCGGGUUCGAGUCCGGUAGGGAACG [C5A G39A G44A C62G C66G] | ≤ 0.5 |
| GUUCAGUUGGCGUAAUGGUAACGCGUCUCCCUCCUAAGAAGAAGACAGCGGGUUUGAGUCCCGUACAGGACG [C5A G39A U47A C55U G67A A69G] | ≤ 0.5 |
| GUUCAGUUGGCGUAAUGGUAACGCGUCUCCCUCCUAAGAAGAAGACAGCGGGUUCGAGUCCCGUACGCAACG [C5A G39A U47A G68C] | ≤ 0.5 |
| GUUCAGUUGGCGUAAUGGUAACGCGUCUCCCUCCUAAGCAGAAGACUGCGGGUUCGAGUCCCGUACGGAACG [C5A G39C] | 0.673 |
| GUUCAGUUGGCGUAAUGGUAACGCGUCUCCCUCCUAAGGAAAAGACUGCGGGUUAGAGUCCCGUACGGAACG [C5A G41A C55A] | ≤ 0.5 |
| GUUCAGUUGGCGUAAUGGUAACGCGUCUCCCUCCUAAGGAGAAGACUACGGGUUCGAGUCCCGUACGGAACG [C5A G48A] | 0.871 |
| GUUCAGUUGGCGUAAUGGUAACGCGUCUCCCUCCUAAGGAGAAGACUAGGGGUUCGAGUCCCGUACGGAACG [C5A G48A C49G] | 0.682 |
| GUUCAGUUGGCGUAAUGGUAACGCGUCUCCCUCCUAAGGAGAAGACUCCGGGUUCGAGUCCCGUACCGAACG [C5A G48C G67C] | 0.591 |
| GUUCAGUUGGCGUAAUGGUAACGCGUCUCCCUCCUAAGGAGAAGACUGCAGGUUCGAGUCCCGUACGCAACG [C5A G50A G68C] | ≤ 0.5 |
| GUUCAGUUGGCGUAAUGGUAACGCGUCUCCCUCCUAAGGAGAAGACUGCGCGUUCGAGUCCCCUCCGGAUCG [C5A G51C G63C A65C A70U] | ≤ 0.5 |
| GUUCAGUUGGCGUAAUGGUAACGCGUCUCCCUCCUAAGGAGAAGACUGCGGAUUCAACUCCCGUACGGAACG [C5A G52A G56A G58C] | ≤ 0.5 |
| GUUCAGUUGGCGUAAUGGUAACGCGUCUCCCUCCUAAGGAGAAGACUGCGGAUUCGACUCCCGUACGGAACG [C5A G52A G58C] | ≤ 0.5 |

| Variant | yeast fitness |
| --- | --- |
| GUUCAGUUGGCGUAAUGGUAACGCGUCUCCCUCCUAAGGAGAAGACUGCGGCUUCGAGUCCCGUAUGGAACG [C5A G52C C66U] | ≤ 0.5 |
| GUUCAGUUGGCGUAAUGGUAACGCGUCUCCCUCCUAAGGAGAAGACUGCGGGUUCGACUACCGUACGGACCG [C5A G58C C60A A70C] | ≤ 0.5 |
| GUUCAGUUGGCGUAAUGGUAACGCGUCUCCCUCCUAAGGAGAAGACUGCGGGUUCGAGUCCCGUACCGAACG [C5A G67C] | 1.03 |
| GUUCAGAUGGCGUAAUGGUAGCGCGUCUCCCUCCUAAGGAGAAGACUGCGGGUUCGAGUCCCGUACGGAACG [C5A U7A A21G] | ≤ 0.5 |
| GUUCAGCUGGCGUAAUGGUAACGCGUCUUCCUCCUAAGGAGAAGACUGCGGGUUCGAGUCCCGUAUGGAACG [C5A U7C C29U C66U] | ≤ 0.5 |
| GUUCAGCUGGCGUAAUGGUAACGCGUCUCAUUCCUAAGGAGAAGACUGCGGGUUCGAGUCCCGUACGGAACG [C5A U7C C30A C31U] | ≤ 0.5 |
| GUUCAGCUGGCGUAAUGGUAACGCGUCUCCCUCUUAAGGAGAAGACUGCGGGUUCGAGUCCCGUAUGGAACG [C5A U7C C34U C66U] | ≤ 0.5 |
| GUUCAGCUGGCGUAAUGGUAACGCGUCUCCCUCCUAAGGAGAAGACUGAGGGUUCGAGUCCCGUACGGCACG [C5A U7C C49A A69C] | ≤ 0.5 |
| GUUCAGCUGGCGUAAUGGUAACGCGUCUCCCUCCUAAGGAGAAGACUCCGGGUUCGAGUCCCGUACGGAACG [C5A U7C G48C] | ≤ 0.5 |
| GUUCAGGUGGCGUAAUGGUAACGCGUCUGCCUUCUAAGGAGAACACUGCGGGUUCGAGUCCCGUACGGCACG [C5A U7G C29G C33U G44C A69C] | ≤ 0.5 |
| GUUCAGUAGGCGUAAGGGUUACGCGUCUCCCUCCUGAGGAGAAGACUGCGGGUUCGAGUGCCGUACGGAACG [C5A U8A U16G A20U A36G C60G] | ≤ 0.5 |
| GUUCAGUCGGCGUGAUGGUAGCGCGUCUCCCUCCUAAGGAGAAGCCUGCGGGUUCCAGUCCCGUACGGAACG [C5A U8C A14G A21G A45C G56C] | ≤ 0.5 |
| GUUCAGUCGGCGUAAUGGUGACGCGUCUCCCUCGUAAGGAGAUGACUGCGGGUUCGAGUCCCGUAUGGAACG [C5A U8C A20G C34G A43U C66U] | ≤ 0.5 |
| GUUCAGUCGGUGUAAUGGUAACGCGUCUCCAUCCUAUGGAGAAGACUGCGGGUUCGAGUCCCGUACCGAACG [C5A U8C C11U C31A A37U G67C] | ≤ 0.5 |
| GUUCAGUCGGCGCAAUGGUAACGCGUCUCCCUCCUAAGGGGAAGACUGCGGGUUCGAGUCCUGUACGGAACG [C5A U8C U13C A40G C62U] | ≤ 0.5 |
| GUUCAGUGGGCGUAAUGGUAACGCGUUUCCCUCCUAAGGAGAAGGCUGCGGGCUCGAGUCCCGUACGGAACG [C5A U8G C27U A45G U53C] | ≤ 0.5 |
| GUUCAGUUGGCGAAAUGGUAACGCGUCUCCCUCCAAAGGAGAAGACUGCGGGUUCGAGCCCCGUACGGAACG [C5A U13A U35A U59C] | 0.661 |
| GUUCAGUUGGCGCAAUGGUAACGCGUCUUCCUCCUAAGGAGAAGACUCCGGCUUCGCAUCCCGUACGGAACG [C5A U13C C29U G48C G52C A57C G58A] | ≤ 0.5 |
| GUUCAGUUGGCGGAAUGGUAACGCGUCUCCCUCCUAAGGAGAAGACUGCGGGUUCGAGUCCCGUACGGAACG [C5A U13G] | 0.841 |
